Screening data: PubChem BioAssay, several laboratories
Sampled rows, rich in hits. Any-hit rate of the full collection: about 7.2%.
M1 agonist – M1 muscarinic receptor agonism | CHO-M1 cells, Fluo-4 calcium fluorescence, agonist mode; active compounds read high | B-score at 10 µM | 3% of 64,000 active;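 active means fluorescence rise, raw or as B-score row- and column-corrected plate score, outside the 99.7% band of its plate's samples, either direction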
DAT uptake mod – changed human dopamine transporter uptake under cocaine IC80; AID 449768; B-score at 10 µM; Q01959; LLC-PK1 hDAT cells, [14C]-dopamine uptake with cocaine IC80; actives deviate in either direction; 1.3% of 110,000 active;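 active means Z score or B-score, a plate-position-corrected score, falls beyond the plate's 99.7% confidence bounds, in either direction; inactive means both scores lie inside the 99.7% bounds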;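 further: scored against the spread of the other compound wells on the same plate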
D1 mod – D1 dopamine receptor (human) allosteric modulation; P21728; HEK293 D1, CRE-luciferase, dopamine EC30 potentiation; actives deviate in either direction; B-score at 10 µM; 5.9% of 58,000 active; AID 641;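 active means luminescence count or its row- and column-corrected plate score outside the 99.7% band of the plate's sample wells, on either side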
Target sequence (P21728 whole entry, looked up): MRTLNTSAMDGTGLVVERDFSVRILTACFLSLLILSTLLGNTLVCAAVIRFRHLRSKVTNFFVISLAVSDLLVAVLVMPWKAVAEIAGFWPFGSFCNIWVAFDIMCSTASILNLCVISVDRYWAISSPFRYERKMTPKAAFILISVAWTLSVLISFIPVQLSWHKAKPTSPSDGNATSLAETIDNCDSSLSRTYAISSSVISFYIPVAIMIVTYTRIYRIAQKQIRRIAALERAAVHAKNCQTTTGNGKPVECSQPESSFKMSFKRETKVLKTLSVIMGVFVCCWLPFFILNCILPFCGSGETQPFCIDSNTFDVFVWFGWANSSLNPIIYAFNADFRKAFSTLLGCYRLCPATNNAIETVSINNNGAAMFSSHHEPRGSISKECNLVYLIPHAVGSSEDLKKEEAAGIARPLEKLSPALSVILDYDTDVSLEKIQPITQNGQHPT
M1 antagonist – M1 muscarinic receptor (rat) antagonism; P08482; CHO-M1 cells, Fluo-4 calcium, ACh EC80 antagonist mode; active compounds read low; B-score at 10 µM; 3.4% of 64,000 active; AID 628;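 active means calcium fluorescence response, raw or row-and-column corrected B-score, differing from the plate sample mean either way at a set confidence level, mostly lower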
BAP1 block – inhibitors of human BAP1 deubiquitinase; Q92560; recombinant BAP1, Ub-AMC hydrolysis fluorescence kinetic; active compounds read low; calls only at 20 µM; 0.48% of 72,000 active; AID 436;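 active means activity remaining at or below 50% of control, provided the compound also passes the data quality filters; inactive means the rest, including low values that fail the filters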;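 further: 100% = DMSO wells rate and 0% = substrate alone blank rate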
HEK293 NFkB inh – inhibitors of the PMA/ionomycin-induced NF-kB reporter in HEK293 cells | HEK-293 NF-kB luciferase reporter, luminescence | inhibition, % at 3 µM | 0.21% of 62,000 active | AID 465;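 active means inhibition above the mean of all tested compounds plus 3 SD, cut at about 40% in these data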;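 further: 0% = stimulated DMSO wells and 100% = 10 µM reference inhibitor 5653914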
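Reagent: PMA plus ionomycin mix as NF-kB-activating stimulus. Assay system: NF-kB luciferase reporter HEK-293 cells. Technique: luminescence from luciferase substrate reagent. Incubation: 1 h compound pre-incubation, 16 h PMA/ionomycin at 37 °C. Benchmarks: DMSO only as uninhibited control, 10 µM reference inhibitor as full inhibition. Repeats: tested once.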
D1 mod confirm – confirmation of human D1 dopamine receptor allosteric modulators; HEK293 D1 CRE-luciferase, dopamine EC30 potentiation; active compounds read high; shares compounds with D1 mod; luminescence at 10 µM; 88% of 2,200 active;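 active means luminescence in either of two replicates above the same-plate mean plus 3 SD of the low-dose dopamine control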
D1 ag no DA – D1 (human) signaling in absence of dopamine | shares compounds with D1 mod | HEK293 D1 CRE-luciferase, luminescence, no dopamine; active compounds read high | luminescence at 10 µM | 0.8% of 1,900 active | AID 646; in the data active means luminescence above about 3900
Isoprot counter – counter-screen for D1 modulators: isoproterenol response in HEK293 cells | shares compounds with D1 mod | HEK293 D1 CRE-luciferase, isoproterenol EC30 counter-screen | calls only at 10 µM | 63% of 2,200 active;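 active means luminescence in either replicate above plate mean of wells with a partly effective reference agonist dose plus 3 SD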;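 further: isoproterenol raises cAMP through native beta-adrenoceptor Gs so signal bypasses D1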
* hit, by the source's call.

For CCOc1ccc(S(=O)(=O)NCc2ccc(F)cc2)c2cccnc12 the results were M1 agonist 0.228, DAT uptake mod -2.72, D1 mod 10.3*, M1 antagonist 0.44, BAP1 block inactive, HEK293 NFkB inh 6.5, D1 mod confirm 10944* and Isoprot counter active.
c1ccc(Cc2nn3c(C4COc5ccccc5O4)nnc3s2)cc1 (centres undefined) was read as M1 agonist 0.0978, DAT uptake mod -0.0491, D1 mod 5.95*, BAP1 block inactive, HEK293 NFkB inh 10.7, D1 mod confirm 14652*, D1 ag no DA 1492 and Isoprot counter active.
Screening C(=Nc1c(-c2ccccc2)nc2n1CCS2)c1ccccc1 returned BAP1 block inactive.
Cn1c(=O)c2c(SCc3ccccc3)nc(-c3ccco3)nc2n(C)c1=O was read as M1 agonist 0.22, DAT uptake mod -0.000937, D1 mod 3.25*, M1 antagonist -0.265, BAP1 block inactive, HEK293 NFkB inh 14.2, D1 mod confirm 12880*, D1 ag no DA 1832 and Isoprot counter inactive.
Screening CCOc1ccc(C(=O)N2CCc3cc(OC)c(OC)cc3C2)cc1OCC returned M1 agonist -0.175, DAT uptake mod 0.516, D1 mod 4.62*, M1 antagonist -0.567, BAP1 block inactive, HEK293 NFkB inh 2.9, D1 mod confirm 15188*, D1 ag no DA 1788 and Isoprot counter active.
Screening O=C(CSc1n[nH]c(-c2cccs2)n1)N1CCCc2ccccc21 returned DAT uptake mod 2.3.
Screening Cc1cccc(NC(=O)CC2Sc3ccc(C(F)(F)F)cc3NC2=O)c1C (centres undefined) returned BAP1 block inactive.
Screening CCCNC(=O)c1cc2nc(-c3ccccc3)cc(-c3ccccc3)n2n1 returned BAP1 block inactive.
Screening Cc1cc2c(cc1C)NC(c1cccc(C(F)(F)F)c1)C1=C(CC(C)(C)CC1=O)N2 (centres undefined) returned BAP1 block inactive.
Screening NS(=O)(=O)c1ccc(CCNC(=O)CSc2ccccc2)cc1 returned DAT uptake mod -0.958.
COc1ccc(CCn2c(C)cc3c(c2=O)C(c2ccc4c(c2)OCO4)C(C#N)=C(N)O3)cc1OC (centres undefined) was read as M1 agonist -0.0631, DAT uptake mod 2.59*, D1 mod 10.8*, M1 antagonist -0.208, BAP1 block inactive, D1 mod confirm 14224*, D1 ag no DA 1632 and Isoprot counter active.
For COc1ccc(-c2cc(C(F)(F)F)nc(NCc3ccco3)n2)cc1OC the results were M1 agonist 0, DAT uptake mod -1.33, M1 antagonist 0 and HEK293 NFkB inh 14.1.
CCOC(=O)C1CCN(C(=O)c2ccco2)CC1 was read as M1 agonist -0.131, DAT uptake mod -0.151, D1 mod 4.42*, M1 antagonist -0.584, BAP1 block inactive, HEK293 NFkB inh -0.8, D1 mod confirm 4108, D1 ag no DA 1740 and Isoprot counter inactive.
Screening O=C(CN1CCC(NC(=O)c2ccco2)CC1)Nc1cccc2ccccc12 returned DAT uptake mod -0.327.
`O=C1Nc2ccc(S(=O)(=O)N3CCCC3)c3ccc(S(=O)(=O)N4CCCC4)c1c23` gave M1 agonist -0.363, DAT uptake mod -0.357, D1 mod 5.16*, M1 antagonist -0.379, HEK293 NFkB inh 11.9, D1 mod confirm 12808* and Isoprot counter active.
N#Cc1cn(-c2ccccc2)nc1-c1ccccc1 was read as M1 agonist 0.0504, DAT uptake mod -0.26, D1 mod 5.74*, M1 antagonist -0.0278, BAP1 block inactive, HEK293 NFkB inh 5.8, D1 mod confirm 9992*, D1 ag no DA 1616 and Isoprot counter inactive.
